The values that follow come from ChEMBL document CHEMBL1130133, “Terbenzimidazoles: influence of 2"-, 4-, and 5-substituents on cytotoxicity and relative potency as topoisomerase I poisons” (J Med Chem, 1997).

Assay [1] relates to RPMI 8402. Kind of assay: Cytotoxicity using human lymphoblast RPMI 8402 cells. The class given is functional, cell-based. In outline: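 Human lymphoblast RPMI 8402 cells were grown in suspension at 37 °C, 5% CO2, in RPMI with 10% heat-inactivated FBS, 2 mM L-glutamine, penicillin 100 U/mL and streptomycin 0.1 mg/mL. Cells were seeded at 2000/well and exposed continuously to a range of drug concentrations for 4 days, then read by MTT assay. A no-drug control was included, and each assay was run at least twice in six replica wells.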

Assay [2] addresses T1, DNA topoisomerase 1 (Homo sapiens) (UniProt P11387).
T1 sequence (whole entry): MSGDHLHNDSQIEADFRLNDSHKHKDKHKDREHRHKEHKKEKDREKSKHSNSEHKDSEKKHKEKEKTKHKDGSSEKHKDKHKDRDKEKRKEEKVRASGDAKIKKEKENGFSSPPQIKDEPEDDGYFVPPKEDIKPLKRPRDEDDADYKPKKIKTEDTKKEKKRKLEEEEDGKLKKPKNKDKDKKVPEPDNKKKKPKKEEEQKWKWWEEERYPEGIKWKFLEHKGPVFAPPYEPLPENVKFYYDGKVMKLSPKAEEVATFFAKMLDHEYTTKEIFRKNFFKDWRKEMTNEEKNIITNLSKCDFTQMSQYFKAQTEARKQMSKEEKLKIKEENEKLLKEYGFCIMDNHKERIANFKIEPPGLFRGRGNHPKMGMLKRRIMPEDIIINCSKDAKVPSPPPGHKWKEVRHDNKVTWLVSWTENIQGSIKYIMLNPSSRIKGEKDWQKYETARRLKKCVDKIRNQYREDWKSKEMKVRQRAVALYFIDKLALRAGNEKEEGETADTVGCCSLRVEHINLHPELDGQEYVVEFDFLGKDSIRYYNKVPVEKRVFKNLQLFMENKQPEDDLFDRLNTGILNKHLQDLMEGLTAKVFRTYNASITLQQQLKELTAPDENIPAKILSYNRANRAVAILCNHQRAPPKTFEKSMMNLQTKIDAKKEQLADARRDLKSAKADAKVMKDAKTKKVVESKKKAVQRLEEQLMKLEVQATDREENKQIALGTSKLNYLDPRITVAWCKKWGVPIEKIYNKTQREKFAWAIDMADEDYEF
Briefly: Topoisomerase I mediated DNA cleavage. It is filed as functional. Put shortly:
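Recombinant human topoisomerase I (expressed in E. coli) was incubated with end-labeled plasmid YEpG DNA and drug for 30 min at 37 °C. Drug was given as 10-fold serial dilutions from 0.01 to 10 µg/mL. Fragments were separated on gels and autoradiographed, typically with 24 h exposure. Cleavage was scored from the strongest specific band and expressed as concentration relative to reference compound (set to 1) giving equal cleavage.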

Take `Cc1nc2cc(-c3nc4cc(-c5nc6cc(-c7ccccc7)ccc6[nH]5)ccc4[nH]3)ccc2[nH]1`: 110 nM corresponded to half-maximal inhibition in assay [1] (IC50). The compound also showed an REC in assay [2] of 2.

In the case of `CCc1nc2cc(-c3nc4cc(-c5nc6cc(-c7ccccc7)ccc6[nH]5)ccc4[nH]3)ccc2[nH]1`, in assay [1], it took 110 nM to reach half-maximal inhibition (IC50). Further, the REC in assay [2] was 1.

`c1ccc(-c2cccc3[nH]c(-c4ccc5[nH]c(-c6ccc7[nH]cnc7c6)nc5c4)nc23)cc1` displayed an IC50 in assay [1] of 7000 nM. In assay [2], this compound returned an REC of 5.

For the compound `CCCc1nc2cc(-c3nc4cc(-c5nc6cc(-c7ccccc7)ccc6[nH]5)ccc4[nH]3)ccc2[nH]1`, the concentration for half-maximal inhibition (IC50) in assay [1] is 60 nM. Further, the REC in assay [2] came out at 0.5.

In assay [1], `c1ccc2cc(-c3ccc4[nH]c(-c5ccc6[nH]c(-c7ccc8[nH]cnc8c7)nc6c5)nc4c3)ccc2c1` returned a concentration for half-maximal inhibition (IC50) of 80 nM. Besides, the REC in assay [2] came to 1.

For the compound `Clc1ccc(-c2ccc3[nH]c(-c4ccc5[nH]c(-c6ccc7[nH]cnc7c6)nc5c4)nc3c2)cc1`, the IC50 in assay [1] came out at 90 nM. Also, in assay [2], the REC stood at 2.

Take `COc1ccc(-c2nc3cc(-c4nc5cc(-c6nc7cc(-c8ccccc8)ccc7[nH]6)ccc5[nH]4)ccc3[nH]2)cc1`: in assay [1], the IC50 was determined as 380 nM. In assay [2], this compound displayed an REC of 20.

As for `CC(C)c1nc2cc(-c3nc4cc(-c5nc6cc(-c7ccccc7)ccc6[nH]5)ccc4[nH]3)ccc2[nH]1`, in assay [1], it took 60 nM to reach half-maximal inhibition (IC50). In addition, in assay [2], the REC was 0.05.

Take `c1ccc2c(-c3ccc4[nH]c(-c5ccc6[nH]c(-c7ccc8[nH]cnc8c7)nc6c5)nc4c3)cccc2c1`: in assay [1], the concentration for half-maximal inhibition (IC50) was 2100 nM. Moreover, the REC in assay [2] was found to be 2.

In assay [1], `c1ccc(-c2ccc3[nH]c(-c4ccc5[nH]c(-c6ccc7[nH]c(-c8ccccc8)nc7c6)nc5c4)nc3c2)cc1` showed an IC50 of 60 nM. Also, the REC in assay [2] was 20.

`c1ccc2c(c1)ccc1[nH]c(-c3ccc4[nH]c(-c5ccc6[nH]cnc6c5)nc4c3)nc12` showed an IC50 in assay [1] of 25000 nM. Moreover, the REC in assay [2] was 1.

`c1ccc2cc3[nH]c(-c4ccc5[nH]c(-c6ccc7[nH]cnc7c6)nc5c4)nc3cc2c1` came in with an IC50 in assay [1] of more than 100000 nM. This compound also came in with an REC in assay [2] of more than 1000.

On to `COc1ccc(-c2ccc3[nH]c(-c4ccc5[nH]c(-c6ccc7[nH]cnc7c6)nc5c4)nc3c2)cc1`, for which the 50% inhibitory concentration (IC50) in assay [1] was determined as 90 nM. The same compound returned an REC in assay [2] of 0.5.

In assay [2], `c1ccc(-c2ccc3[nH]c(-c4ccc5[nH]c(-c6ccc7[nH]cnc7c6)nc5c4)nc3c2)cc1` registered an REC of 1.

What is called IC50 is the concentration at which inhibition is half-maximal. Lower therefore signals greater potency.
